Laboratory results taken from ChEMBL document CHEMBL3108762, “Novel pyridazinone inhibitors for vascular adhesion protein-1 (VAP-1): old target-new inhibition mode” (J Med Chem, 2013).
The source made the active and inactive calls. No cut-off for these calls is given here.

Tests used:
[1] = target: T1, Amine oxidase [copper-containing] 3 (Homo sapiens, UniProt Q16853); test: Inhibition of human recombinant VAP-1 transfected in CHO cells using 2,4-dichlorophenol/benzylamine as substrate incubated for 30 mins prior to benzylamine addition measured after 1 hr by spectrophotometry; type: cell-based
T1 sequence (Q16853 whole entry): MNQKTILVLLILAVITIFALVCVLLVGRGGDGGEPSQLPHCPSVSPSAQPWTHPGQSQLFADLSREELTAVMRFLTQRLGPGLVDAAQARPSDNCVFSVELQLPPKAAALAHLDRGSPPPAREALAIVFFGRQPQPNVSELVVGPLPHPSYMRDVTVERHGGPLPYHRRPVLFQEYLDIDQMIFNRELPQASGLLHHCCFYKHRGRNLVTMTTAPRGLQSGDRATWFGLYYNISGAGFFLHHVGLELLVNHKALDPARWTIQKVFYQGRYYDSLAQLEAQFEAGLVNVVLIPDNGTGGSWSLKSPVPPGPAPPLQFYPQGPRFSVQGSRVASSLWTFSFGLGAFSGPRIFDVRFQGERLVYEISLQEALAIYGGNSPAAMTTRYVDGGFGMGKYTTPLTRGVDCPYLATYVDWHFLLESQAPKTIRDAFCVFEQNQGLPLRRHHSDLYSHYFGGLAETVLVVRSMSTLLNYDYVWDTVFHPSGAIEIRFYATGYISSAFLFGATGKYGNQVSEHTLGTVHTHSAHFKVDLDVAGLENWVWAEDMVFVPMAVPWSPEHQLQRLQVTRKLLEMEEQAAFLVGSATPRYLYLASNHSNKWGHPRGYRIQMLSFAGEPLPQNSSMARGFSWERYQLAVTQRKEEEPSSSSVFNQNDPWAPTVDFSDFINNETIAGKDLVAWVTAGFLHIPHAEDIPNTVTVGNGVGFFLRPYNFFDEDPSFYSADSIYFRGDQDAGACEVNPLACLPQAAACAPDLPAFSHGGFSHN
Outline: (§1)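 Coupled colorimetric H2O2 assay with lysate of CHO cells stably expressing full-length VAP-1 of the listed species, dosed to give 0.6 A490/h. Conditions: 0.2 M potassium phosphate pH 7.6, 1 mM 2,4-dichlorophenol, 500 μM 4-aminoantipyrine, 4 U/ml HRP, inhibitor 1 nM–50 μM. Preincubated 30 min at 37 °C, then 1 mM benzylamine (final) for 1 h at 37 °C; A490 read, background-corrected, percent inhibition versus control, IC50 fitted; mean of two to six experiments ± SE.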

MAO-A = target: T2, MAO-A (Homo sapiens, UniProt P21397); test: Inhibition of human recombinant MAO-A expressed in baculovirus infected BTI insect cells using vanillic acid/tyramine as substrate at 20 uM incubated for 30 mins prior to tyramine addition measured after 1 hr by spectrophotometry; details: probe tyramine (with vanillic acid)
T2 sequence (P21397 whole entry): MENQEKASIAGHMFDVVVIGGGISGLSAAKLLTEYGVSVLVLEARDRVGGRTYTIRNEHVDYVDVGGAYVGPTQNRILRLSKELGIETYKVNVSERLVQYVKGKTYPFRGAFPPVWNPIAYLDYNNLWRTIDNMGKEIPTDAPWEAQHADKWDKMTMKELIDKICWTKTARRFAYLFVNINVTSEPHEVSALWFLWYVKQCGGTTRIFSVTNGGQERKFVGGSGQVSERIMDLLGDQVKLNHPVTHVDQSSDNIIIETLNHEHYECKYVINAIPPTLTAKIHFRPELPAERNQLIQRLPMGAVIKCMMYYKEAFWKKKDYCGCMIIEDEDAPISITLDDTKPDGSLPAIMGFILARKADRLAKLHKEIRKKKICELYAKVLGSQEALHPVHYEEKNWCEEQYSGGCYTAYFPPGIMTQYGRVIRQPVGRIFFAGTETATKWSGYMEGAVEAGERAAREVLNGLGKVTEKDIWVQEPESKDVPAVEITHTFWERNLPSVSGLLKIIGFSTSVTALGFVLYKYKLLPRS
Outline: (§2)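 Peroxidase-coupled colorimetric assay as for VAP-1, with 1 mM vanillic acid in place of 2,4-dichlorophenol and 0.5 mM tyramine (final) as substrate. Conditions: 0.2 M potassium phosphate pH 7.6, 500 μM 4-aminoantipyrine, 4 U/ml HRP, 30 min preincubation at 37 °C, then 1 h at 37 °C; A490 read. Enzymes: purified human MAO-A or MAO-B from baculovirus-infected BTI insect cells, or total MAO-A/B extracted from rat liver mitochondria. Single-concentration percent inhibition.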

[2] = target: T3, Amine oxidase [copper-containing] 3 (Rattus norvegicus) (UniProt O08590); test: Inhibition of rat VAP-1
T3 sequence (whole entry): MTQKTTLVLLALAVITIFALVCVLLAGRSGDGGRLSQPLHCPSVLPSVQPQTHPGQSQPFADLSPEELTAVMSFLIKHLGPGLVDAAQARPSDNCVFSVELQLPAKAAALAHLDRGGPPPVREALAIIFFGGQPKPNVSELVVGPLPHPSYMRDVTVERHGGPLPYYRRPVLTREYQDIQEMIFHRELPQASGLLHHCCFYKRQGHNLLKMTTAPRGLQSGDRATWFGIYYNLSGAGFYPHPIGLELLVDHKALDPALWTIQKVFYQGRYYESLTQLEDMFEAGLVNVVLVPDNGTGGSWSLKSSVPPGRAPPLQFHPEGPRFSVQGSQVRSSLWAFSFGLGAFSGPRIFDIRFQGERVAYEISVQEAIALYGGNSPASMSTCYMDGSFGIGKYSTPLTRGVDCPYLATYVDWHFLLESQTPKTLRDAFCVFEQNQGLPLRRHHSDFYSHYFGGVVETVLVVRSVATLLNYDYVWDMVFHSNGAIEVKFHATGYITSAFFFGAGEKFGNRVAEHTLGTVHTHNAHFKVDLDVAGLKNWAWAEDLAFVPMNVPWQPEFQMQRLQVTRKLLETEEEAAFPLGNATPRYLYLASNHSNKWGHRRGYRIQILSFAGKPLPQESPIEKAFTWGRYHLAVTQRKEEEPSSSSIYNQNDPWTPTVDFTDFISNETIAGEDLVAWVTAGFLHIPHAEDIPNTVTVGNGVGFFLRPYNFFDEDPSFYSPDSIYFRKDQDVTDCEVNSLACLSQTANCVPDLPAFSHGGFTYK

[3] = target: T4, Amine oxidase [copper-containing] 3 (Mus musculus) (UniProt O70423); test: Inhibition of mouse recombinant VAP-1 transfected in CHO cells using 2,4-dichlorophenol/benzylamine as substrate at 1 nM to 50 uM incubated for 30 mins prior to benzylamine addition measured after 1 hr by spectrophotometry; type: cell-based; outline: as §1
T4 sequence (whole entry): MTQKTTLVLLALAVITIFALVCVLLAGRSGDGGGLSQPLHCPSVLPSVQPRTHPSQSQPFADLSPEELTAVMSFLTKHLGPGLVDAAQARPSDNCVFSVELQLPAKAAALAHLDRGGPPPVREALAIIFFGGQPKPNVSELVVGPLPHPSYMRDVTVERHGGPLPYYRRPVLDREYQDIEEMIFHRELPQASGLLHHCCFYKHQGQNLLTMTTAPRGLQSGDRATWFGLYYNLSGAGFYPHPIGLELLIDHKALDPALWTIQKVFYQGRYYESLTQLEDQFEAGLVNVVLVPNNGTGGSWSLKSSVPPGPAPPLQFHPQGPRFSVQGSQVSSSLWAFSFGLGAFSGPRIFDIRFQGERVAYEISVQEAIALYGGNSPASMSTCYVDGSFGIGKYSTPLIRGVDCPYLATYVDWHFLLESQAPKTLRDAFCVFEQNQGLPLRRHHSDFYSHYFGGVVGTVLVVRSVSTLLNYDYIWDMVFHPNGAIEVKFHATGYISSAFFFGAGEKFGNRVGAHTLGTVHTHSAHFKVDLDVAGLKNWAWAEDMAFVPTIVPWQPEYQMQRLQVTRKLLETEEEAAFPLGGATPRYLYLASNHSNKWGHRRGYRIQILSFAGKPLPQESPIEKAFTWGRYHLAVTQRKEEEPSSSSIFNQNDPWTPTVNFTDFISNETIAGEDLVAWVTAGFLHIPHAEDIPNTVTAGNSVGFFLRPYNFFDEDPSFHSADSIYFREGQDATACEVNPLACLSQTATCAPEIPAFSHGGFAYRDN

Rattus norvegicus = species on record: Rattus norvegicus; test: Inhibition of rat liver MAO using vanillic acid/tyramine as substrate at 100 uM incubated for 30 mins prior to tyramine addition measured after 1 hr by spectrophotometry; outline: as §2
MAO-B = target: T5, MAO-B (Homo sapiens, UniProt P27338); test: Inhibition of human recombinant MAO-B expressed in baculovirus infected BTI insect cells using vanillic acid/tyramine as substrate at 20 uM incubated for 30 mins prior to tyramine addition measured after 1 hr by spectrophotometry; details: probe tyramine (with vanillic acid); outline: as §2
T5 sequence (P27338 whole entry): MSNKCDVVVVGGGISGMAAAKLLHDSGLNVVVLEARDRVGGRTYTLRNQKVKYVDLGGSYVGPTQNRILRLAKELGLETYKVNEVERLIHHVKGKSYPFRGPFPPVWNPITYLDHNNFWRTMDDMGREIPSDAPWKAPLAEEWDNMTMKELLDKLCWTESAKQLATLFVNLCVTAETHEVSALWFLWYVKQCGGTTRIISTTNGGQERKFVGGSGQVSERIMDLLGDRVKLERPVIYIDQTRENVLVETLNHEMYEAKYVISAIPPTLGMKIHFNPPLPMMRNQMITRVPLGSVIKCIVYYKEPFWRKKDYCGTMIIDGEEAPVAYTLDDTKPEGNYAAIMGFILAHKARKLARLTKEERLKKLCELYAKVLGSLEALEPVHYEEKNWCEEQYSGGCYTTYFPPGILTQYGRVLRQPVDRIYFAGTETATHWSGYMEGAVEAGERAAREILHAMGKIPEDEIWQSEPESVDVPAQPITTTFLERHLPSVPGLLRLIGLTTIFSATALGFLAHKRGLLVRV

[4] = Inhibition of cynomolgus monkey recombinant VAP-1 transfected in CHO cells using 2,4-dichlorophenol/benzylamine as substrate incubated for 30 mins prior to benzylamine addition measured after 1 hr by spectrophotometry; type: cell-based, Macaca fascicularis; outline: as §1
Cavia porcellus = species on record: Cavia porcellus; test: Inhibition of guinea pig VAP-1
Cricetinae = test: Inhibition of hamster VAP-1
[5] = target: T6, Diamine oxidase [copper-containing] (Sus scrofa) (UniProt Q9TRC7); test: Inhibition of pig kidney DAO at 50 uM
T6 sequence (whole entry): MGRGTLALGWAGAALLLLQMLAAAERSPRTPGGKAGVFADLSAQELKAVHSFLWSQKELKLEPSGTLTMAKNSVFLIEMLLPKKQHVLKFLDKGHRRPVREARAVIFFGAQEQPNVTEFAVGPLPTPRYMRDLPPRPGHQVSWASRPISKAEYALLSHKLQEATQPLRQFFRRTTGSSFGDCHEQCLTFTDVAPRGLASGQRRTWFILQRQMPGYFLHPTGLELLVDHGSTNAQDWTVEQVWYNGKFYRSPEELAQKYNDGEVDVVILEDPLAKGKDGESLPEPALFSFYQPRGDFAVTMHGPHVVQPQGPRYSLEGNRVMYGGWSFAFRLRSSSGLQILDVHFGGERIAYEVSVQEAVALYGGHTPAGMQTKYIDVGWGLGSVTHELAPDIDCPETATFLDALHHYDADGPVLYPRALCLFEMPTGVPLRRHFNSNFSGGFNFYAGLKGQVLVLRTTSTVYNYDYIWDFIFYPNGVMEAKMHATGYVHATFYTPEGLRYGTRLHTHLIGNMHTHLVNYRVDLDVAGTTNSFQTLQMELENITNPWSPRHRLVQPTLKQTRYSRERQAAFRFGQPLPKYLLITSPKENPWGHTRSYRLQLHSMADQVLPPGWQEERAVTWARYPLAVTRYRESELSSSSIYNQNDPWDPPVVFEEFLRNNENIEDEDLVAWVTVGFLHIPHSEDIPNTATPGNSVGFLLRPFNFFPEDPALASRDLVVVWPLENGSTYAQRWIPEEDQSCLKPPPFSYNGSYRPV

[6] = target: T1, Amine oxidase [copper-containing] 3; test: Binding affinity to human recombinant VAP-1 by surface plasmon resonance analysis
Outline: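 Surface plasmon resonance binding kinetics: recombinant purified VAP-1 amine-coupled to a CM5 chip after preconcentration in 10 mM Na acetate pH 4.4 with 10 μM CuCl2.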

[7] = target: T6, Diamine oxidase [copper-containing] (Sus scrofa); test: Inhibition of pig kidney DAO at 100 uM

| IC50 [1] | inhibition [2] | inhibition [3] | inhibition (Rattus norvegicus) | IC50 [4] | inhibition (Cavia porcellus) | inhibition (Cricetinae) | Kd [6] | inhibition [7] | Structure (SMILES) | inhibition at 1 h, 20 µM (MAO-A) | inhibition at 1 h, 20 µM (MAO-B) | inhibition [5] |
| --- | --- | --- | --- | --- | --- | --- | --- | --- | --- | --- | --- | --- |
| 290 nM | inactive | 10% | 8% | 250 nM | inactive | inactive | 200 nM | 30% | CC(C)Nc1cc(=O)n(-c2ccccc2)nc1-c1nc[nH]n1 | – | – | – |
| 71 nM | inactive | 24% | 3% | 130 nM | inactive | inactive | 170 nM | 40% | O=c1cc(NC2CCCCC2)c(-c2nc[nH]n2)nn1-c1ccccc1 | 4% | 13% | – |

| Structure (SMILES) | IC50 [1] | inhibition [2] | inhibition [3] | inhibition (Rattus norvegicus) | IC50 [4] | inhibition (Cavia porcellus) | inhibition (Cricetinae) | Kd [6] | inhibition [7] | inhibition at 1 h, 20 µM (MAO-A) | inhibition at 1 h, 20 µM (MAO-B) | inhibition [5] |
| --- | --- | --- | --- | --- | --- | --- | --- | --- | --- | --- | --- | --- |
| CN1CCN(c2ccc(Nc3cc(=O)n(-c4ccc(Cl)cc4)nc3-c3nc[nH]n3)cc2)CC1 | 20 nM | inactive | 23% | 18% | 26 nM | inactive | inactive | – | – | 3% | 1% | 36% |
